For experiment [1], the target named is Mitogen-activated protein kinase 14 (Homo sapiens, UniProt Q16539). The experiment in a line: Inhibition of human p38alpha after 60 mins. A digest of the protocol: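 Radiometric kinase assay measuring incorporation of γ-32P-ATP into biotinylated peptide substrate by human p38α (5 nM). 60 min at 30 °C, phosphoric acid stop, streptavidin capture, scintillation counting; background-subtracted IC50 versus no-inhibitor controls.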

For experiment [2], the system named is Blood. The experiment in a line: Inhibition of LPS-induced TNFalpha production in human diluted whole blood at 1 uM after 2 hrs by ELISA. Format: functional. On the technique in general: In an ELISA, binding on a coated surface is turned into a signal by an enzyme label.
Experiment [3] has as its system Blood. Briefly: Inhibition of LPS-induced TNFalpha production in human diluted whole blood after 2 hrs by ELISA. Format: functional, tissue-based.
Experiment [4] deals with Blood. The experiment in a line: Inhibition of LPS-induced TNFalpha production in human diluted whole blood at 0.3 uM after 2 hrs by ELISA. It counts as functional.

The IC50 is the point on the concentration scale where inhibition reaches its midpoint. By inhibition is commonly meant the change of the read-out against control, counted positive when it falls. Read a high inhibition as a strong effect.

Chain of Mitogen-activated protein kinase 14 (Q16539 whole entry): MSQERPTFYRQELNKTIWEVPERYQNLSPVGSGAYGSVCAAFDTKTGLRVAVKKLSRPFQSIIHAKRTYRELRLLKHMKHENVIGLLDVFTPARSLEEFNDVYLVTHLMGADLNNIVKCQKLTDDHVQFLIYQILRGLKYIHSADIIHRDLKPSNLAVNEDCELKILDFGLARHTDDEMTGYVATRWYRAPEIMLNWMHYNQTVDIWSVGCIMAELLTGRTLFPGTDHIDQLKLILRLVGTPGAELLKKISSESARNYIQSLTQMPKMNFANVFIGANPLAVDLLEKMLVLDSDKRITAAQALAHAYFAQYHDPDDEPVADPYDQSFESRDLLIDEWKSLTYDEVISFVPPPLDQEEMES

As to `CN(C)C(=O)C(=O)c1ccc2c(c1)C=C(C(=O)N1CCC(Cc3ccc(F)cc3)CC1)C(C(F)(F)F)O2` (centres undefined), the IC50 in experiment [1] is greater than 10000 nM.

Take `COc1ccc(C(=O)C(=O)N(C)C)cc1C(=O)N1CCC(Cc2ccc(F)cc2)CC1`: the inhibition at 1 µM in the experiment with Blood [2] stood at 17%. Further, in experiment [1], the IC50 was found to be 945 nM.

`COc1cc2occ(C(=O)C(=O)N(C)C)c2cc1C(=O)N1CCC(Cc2ccc(F)cc2)CC1` showed an inhibition at 1 µM in the experiment with Blood [2] of 10%. The IC50 in experiment [1] was 600 nM.

For the compound `COc1nc2[nH]cc(C(=O)C(=O)N(C)C)c2cc1C(=O)N1CCC(Cc2ccc(F)cc2)CC1`, the values for the IC50 (in the experiment on Blood [3]; in experiment [1]) were 48 nM and 60 nM, respectively.

For the compound `CN(C)C(=O)C(=O)c1c[nH]c2cc(Cl)c(C(=O)N3CCC(Cc4ccc(F)cc4)CC3)cc12`, the IC50 in the experiment on Blood [3] came to 100 nM; in experiment [1], 18 nM.

Take `CN(C)C(=O)C(=O)c1nn(C)c2cc(Cl)c(C(=O)N3CCC(Cc4ccc(F)cc4)CC3)cc12`: in the experiment with Blood [4], 0.3 µM produced 26% inhibition. Further, the IC50 in experiment [1] stood at 100 nM.

As for `Cc1[nH]c2ccc(C(=O)C(=O)N(C)C)cc2c1C(=O)N1CCC(Cc2ccc(F)cc2)CC1`, the IC50 in experiment [1] stood at 90 nM.

As for `COc1cc2[nH]cc(C(=O)C(=O)N(C)C)c2cc1C(=O)N1CCC(Cc2ccc(F)cc2)CC1`, the IC50 in the experiment with Blood [3] is 30 nM; in experiment [1], 10 nM.

Source of the values: ChEMBL document CHEMBL1158523, “Piperidine-based heterocyclic oxalyl amides as potent p38 alpha MAP kinase inhibitors” (Bioorg Med Chem Lett, 2010).
